Experimental data gathered from unrelated publications.
Compare with care: the assays were run in different laboratories.
Target: Tyrosine-protein kinase Fyn (FYN, Homo sapiens, UniProt P06241)

Cc1nn(C)cc1-c1nc2c(N3CCN(Cc4ccc(Cl)cc4)CC3)c(Cl)cnc2[nH]1
remaining binding (binding, competition with immobilised ligand; 1 µM): 100%

N#CC1(c2ccccn2)CCN(Cc2cc(C(=O)O)c(=O)n3ccccc23)CC1
remaining binding (cell-free assay, competition with immobilised ligand; 1 µM): 99%

CC(C)(C)c1cc(C=C(C#N)C#N)cc(Br)c1O
remaining activity (enzyme activity, inhibitor; 0.5 µM): 67.2%

C#Cc1n[nH]c2c(-c3cn([C@@H](C)c4ccccc4)c(=O)[nH]c3=O)cc(F)cc12
inhibition (enzyme activity, inhibitor; 0.1 µM): 0.7%

O=C(Nc1cccnn1)N1CCN([C@@H]2CCOc3cc(C(F)(F)F)ccc32)CC1
inhibition (enzyme activity, inhibitor; 20 µM): 0%

Nc1ncc(-c2nc(N3CCOCC3)nc(N3CCOCC3)n2)c(C(F)F)n1
remaining binding (binding, competition with immobilised ligand; 10 µM): 100%

Cn1cncc1[C@](O)(COc1ccc(C#N)cc1-c1ccc(OC(F)(F)F)cc1)c1ccc(C#N)cc1
remaining binding (cell-free assay, competition with immobilised ligand; 1 µM): 100%

Cn1cc(-c2cccc(N3CCc4c(sc5c4CC(C)(C)C5)C3=O)c2CO)cc(Nc2ccncn2)c1=O
inhibition (enzyme activity, inhibitor; 1 µM): 6%

O=c1[nH]c2ccccc2n1C1CCN(Cc2ccc(-c3[nH]c4cc5ncnc5cc4nc3-c3ccccc3)cc2)CC1
remaining signal (cell-free assay; 0.5 µM): 101%

Cc1ncc(C)n2nc(/C=C/c3nc(N4CCCC4)cc(N4CCOCC4)n3)nc12
inhibition (enzyme activity, inhibitor; 10 µM): 9%

COc1ncccc1-c1cnn2ccc(N3CCN(C(=O)OC(C)C)CC3)nc12
remaining binding (binding, competition with immobilised ligand; 1 µM): 49%

Cn1cc(-c2cc(F)cc(N3CCn4c(cc5c4CCCC5)C3=O)c2CO)cc(Nc2ccc(N3CCN(C4COC4)CC3)cn2)c1=O
inhibition (enzyme activity, inhibitor; 0.1 µM): 8%

C#Cc1n[nH]c2c(-c3cn([C@@H](C)c4ccccn4)c(=O)[nH]c3=O)cc(F)cc12
inhibition (enzyme activity, inhibitor; 0.1 µM): 1.4%
